Laboratory results from paper PMC7124310 (Peptides, 2003).
No end group written: not given here.

Assays:
mammalian cells = conditions: cited from earlier work
E. coli O18:K1:H7 Bort = experiment: MIC, microdilution susceptibility test; type: cell-based, Escherichia coli; conditions: strain used in peritonitis model; Mueller–Hinton broth
Summary of the method: (§1)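 Strains were stored at −80 °C and subcultured in LB broth before use. MIC was determined by broth microdilution following NCCLS guidelines in Mueller–Hinton broth with logarithmic-phase bacteria. Values are the mean of at least four independent experiments.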

S. aureus MRSA = experiment: MIC, microdilution susceptibility test; type: cell-based, Staphylococcus aureus; conditions: strain used in peritonitis model; Mueller–Hinton broth
Summary of the method: as §1

Vero76 cells = experiment: Peptide cytotoxicity, neutral red uptake assay; type: cell-based; conditions: for Cell survival: 30 min at 37°C, neutral red uptake after 48 h, uninfected cells
Summary of the method: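 Confluent uninfected Vero76 monolayers (MEM, 10% FCS, penicillin/streptomycin) were exposed to test peptide (0.5–50 μM range, in MEM) for 30 min at 37 °C, 5% CO2. Cells were washed and kept 48 h in growth medium, then given 50 μg/ml neutral red for 3 h. They were fixed in formaldehyde/CaCl2, the dye was extracted with acidified ethanol, and A550 was read. Triplicates, two experiments.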

P. aeruginosa ATCC 27853 = experiment: MIC, microdilution susceptibility test; type: cell-based, Pseudomonas aeruginosa; conditions: strain used in peritonitis model; Mueller–Hinton broth
Summary of the method: as §1

[1] = test system: Gram-negative and -positive clinical isolates; experiment: MIC, microdilution susceptibility test, whole panel of clinical isolates; type: cell-based; conditions: 53 bacterial isolates incl. antibiotic-resistant strains
Summary of the method: as §1

Gram-positive strains = experiment: MIC, microdilution susceptibility test, Gram-positive isolates; type: cell-based; conditions: Gram-positive strains (Fig. 1 and Table 2)
Summary of the method: as §1

[2] = test system: human herpes simplex virus type 1 (HSV-1); experiment: Virus yield inhibition assay; type: cell-based, HSV-1 in Vero76 cells; conditions: mean of two independent experiments in triplicate
Summary of the method: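 Confluent Vero76 monolayers were infected with 10^4 […] HSV-1 together with test peptide in MEM for 30 min at 37 °C, washed with PBS, and incubated 24 h. They were freeze-thawed three times. Ten-fold supernatant dilutions were adsorbed 1 h onto fresh monolayers under a 0.8% carboxymethylcellulose/2% FCS overlay for 3 days. Plaques were stained with crystal violet and counted as % inhibition versus untreated controls. Triplicates, repeated.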

[3] = test system: A. baumannii and P. aeruginosa; experiment: MIC, microdilution susceptibility test; type: cell-based, Acinetobacter baumanni, Pseudomonas aeruginosa; conditions: clinical isolates (Fig. 2)
Summary of the method: as §1

In vivo toxicity, i.v. = experiment: In vivo toxicity, i.v.; set-up: species or system male Balb/c mice; conditions: single dose, Litchfield and Wilcoxon
Summary of the method: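 Male Balb/c mice (about 20 g, 4 weeks old) received a single i.v. injection of increasing doses of test peptide in sterile PBS, with vehicle-only controls. Behaviour and survival were monitored for 7 days. LD50 was calculated by the Litchfield–Wilcoxon method.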

Gram-negative species = experiment: MIC, microdilution susceptibility test, Gram-negative isolates; type: cell-based; conditions: Gram-negative species (Fig. 2 and Table 2)
Summary of the method: as §1

[4] = 12 mg/kg peptide i.v.; cited from earlier work

In the case of GGLRSLGRKILRAWKKYG-NH2 [BMAP-28(1–18)], the “cytotoxic and haemolytic activities” value (mammalian cells) is listed as “virtually devoid”, the MIC (E. coli O18:K1:H7 Bort) is listed as 2 µM and the MIC (S. aureus MRSA) is listed as 4 to 8 µM. For the same substance, the “toxicity to Vero cells” value (Vero76 cells; 5 μM peptide) was “not toxic” and the MIC (P. aeruginosa ATCC 27853) was 2 µM.
For “GGLRSLGRKILRAWKKYGPIIVPIIRI-NH2 [BMAP-28]”, the “concentration range toxic to mammalian cells” value (mammalian cells) is listed as “above 10 μM”, the MIC (E. coli O18:K1:H7 Bort) is listed as 2 µM and the “MIC values in most cases” value [1] is listed as 1 to 8 µM. It also gave an MIC values (Gram-positive strains) of 1 to 8 µM, an MIC (S. aureus MRSA) of 2 µM and a Cell survival (Vero76 cells; 0.5 μM peptide) of 100%. The “cells taking up the neutral red dye (cytotoxicity)” value (Vero76 cells; 5 μM peptide) was 17%, the Cell survival (Vero76 cells; 5 μM peptide) was 83% and the Cell survival (Vero76 cells; 50 μM peptide) was 5%. The MIC (P. aeruginosa ATCC 27853) was 2 µM, the Virus yield inhibition ([2]; 0.5 μM peptide) was 10% and the Virus yield inhibition ([2]; 5 μM peptide) was 72%.
“GGLRSLGRKILRAWKKYGPQATPATRQ-NH2 [mBMAP-28]” gave an MIC (E. coli O18:K1:H7 Bort) of 2 µM, an MIC values (Gram-positive strains) greater than 32 µM and an MIC (S. aureus MRSA) greater than 32 µM. The MICs [3] was 0.25 to 1 µM and the MIC (P. aeruginosa ATCC 27853) was 2 µM.
For GRFKRFRKKFKKLFKKLS-NH2 [BMAP-27(1–18)], the “cytotoxic and haemolytic activities” value (mammalian cells) is given as “virtually devoid”, the MIC (E. coli O18:K1:H7 Bort) is given as 8 µM and the MIC (S. aureus MRSA) is given as 4 to 8 µM. It also gave an MIC (P. aeruginosa ATCC 27853) of 2 µM.
In the case of “GRFKRFRKKFKKLFKKLSPVIPLLHL-NH2 [BMAP-27]”, the “concentration range toxic to mammalian cells” value (mammalian cells) is given as “above 10 μM”, the MIC (E. coli O18:K1:H7 Bort) is given as 0.5 µM and the “MIC values in most cases” value [1] is given as 1 to 8 µM. The MIC (S. aureus MRSA) was 4 µM, the “cytotoxicity to Vero cells” value (Vero76 cells; lowest peptide concentration tested (range 0.5–50 μM)) was “cytotoxic even at the lowest peptide concentration tested” and the LD50 (In vivo toxicity, i.v.) was 10 mg/kg. For the same substance, the MIC (P. aeruginosa ATCC 27853) was 1 µM and the MIC values (Gram-negative species) was 1 to 2 µM.
In the case of ILRAWKKYGPIIVPIIRI-NH2 [BMAP-28(10–27)], the MIC (E. coli O18:K1:H7 Bort) is reported as 2 µM, the MIC (S. aureus MRSA) is reported as 8 µM and the MIC (P. aeruginosa ATCC 27853) is reported as 8 µM.
For “indolicidin: a bovine cathelicidin peptide (ILPWKWPWWPWRR; ends and bridges not checked; UniProt P33046 131-143, looked up)”, the “toxicity to mice when injected i.v.” value [4] is listed as “all treated animals died”.
